In brackets after ≈: the same amount, converted by molar mass.
Key:
[1] = target: Carbapenem-hydrolyzing beta-lactamase KPC (Klebsiella pneumoniae) (UniProt Q9F663)
[2] = target: Metallo-beta-lactamase type 2 (Bacteroides fragilis) (UniProt P25910); assay: Minimum protective concentration used to protect the compound against Bacteroides fragilis A-22,695 beta-lactamase catalyzed hydrolysis
[3] = target: Beta-lactamase (Staphylococcus aureus) (UniProt P00807); assay: Minimum protective concentration used to protect the compound against Staphylococcus aureus A9606 beta-lactamase catalyzed hydrolysis
[4] = tested on: TEM beta-lactamase (Klebsiella pneumoniae); assay: Minimum protective concentration used to protect the compound against Klebsiella pneumoniae A20634 beta-lactamase catalyzed hydrolysis
Staphylococcus aureus [5] = assay: Compound alone was evaluated for minimum inhibitory concentration against Staphylococcus aureus A9606; format: functional
How it was run: (§1)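 Agar dilution MIC: organisms deposited onto medicated agar plates with a Steers replication device.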

Escherichia coli [6] = assay: Compound alone was evaluated for minimum inhibitory concentration against Escherichia coli A20107; format: functional
How it was run: as §1

Escherichia coli [7] = assay: Compound alone was evaluated for minimum inhibitory concentration against Escherichia coli A20111; format: functional
How it was run: as §1

Staphylococcus aureus [8] = assay: Compound alone was evaluated for minimum inhibitory concentration against Staphylococcus aureus A15033; format: functional
How it was run: as §1

Escherichia coli [9] = assay: Compound was evaluated for minimum inhibitory concentration in the presence of amoxicillin against Escherichia coli A20107; format: functional
How it was run: (§2)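 Agar dilution MIC of a 1:1 (w/w) mixture of test compound with amoxicillin. Organisms were applied to medicated agar plates with a Steers replicator.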

Staphylococcus aureus [10] = assay: Compound was evaluated for minimum inhibitory concentration in the presence of amoxicillin against Staphylococcus aureus A9606; format: functional
How it was run: as §2

Staphylococcus aureus [11] = assay: Compound was evaluated for minimum inhibitory concentration in the presence of amoxicillin against Staphylococcus aureus A15033; format: functional
How it was run: as §2

Escherichia coli [12] = assay: Compound was evaluated for minimum inhibitory concentration in the presence of amoxicillin against Escherichia coli A20111; format: functional
How it was run: as §2

Sequence of Metallo-beta-lactamase type 2 (Bacteroides fragilis) (P25910 whole entry): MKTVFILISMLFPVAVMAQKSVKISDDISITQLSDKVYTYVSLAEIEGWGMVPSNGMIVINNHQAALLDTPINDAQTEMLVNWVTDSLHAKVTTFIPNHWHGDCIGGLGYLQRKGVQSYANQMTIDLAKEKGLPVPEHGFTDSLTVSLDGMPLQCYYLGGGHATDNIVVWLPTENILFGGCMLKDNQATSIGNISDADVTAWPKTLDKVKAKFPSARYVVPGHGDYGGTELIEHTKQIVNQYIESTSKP
Sequence of Beta-lactamase (Staphylococcus aureus) (P00807 whole entry): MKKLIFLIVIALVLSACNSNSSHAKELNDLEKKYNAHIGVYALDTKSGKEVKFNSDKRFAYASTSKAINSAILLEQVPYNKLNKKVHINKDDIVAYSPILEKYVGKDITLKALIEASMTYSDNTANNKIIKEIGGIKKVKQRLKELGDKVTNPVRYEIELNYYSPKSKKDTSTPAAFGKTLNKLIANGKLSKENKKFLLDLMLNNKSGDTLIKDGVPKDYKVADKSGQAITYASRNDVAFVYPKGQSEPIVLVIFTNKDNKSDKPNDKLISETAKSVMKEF
Sequence of Carbapenem-hydrolyzing beta-lactamase KPC (Klebsiella pneumoniae) (Q9F663 whole entry): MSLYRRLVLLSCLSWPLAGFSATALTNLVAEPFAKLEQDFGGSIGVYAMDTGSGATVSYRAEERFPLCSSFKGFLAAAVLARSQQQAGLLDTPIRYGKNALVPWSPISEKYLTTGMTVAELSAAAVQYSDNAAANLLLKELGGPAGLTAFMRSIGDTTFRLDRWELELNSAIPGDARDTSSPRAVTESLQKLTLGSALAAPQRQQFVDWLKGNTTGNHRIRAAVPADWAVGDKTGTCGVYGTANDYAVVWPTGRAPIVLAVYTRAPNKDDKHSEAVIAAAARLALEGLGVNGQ

CC1(C)[C@H](C(=O)O)N2C(=O)C[C@H]2S1(=O)=O
MPC [1]: 1.6 µg/mL

C[C@]1(CBr)[C@H](C(=O)O)N2C(=O)CC2S1(=O)=O (stereo partly drawn)
MPC [2]: 12.5 µg/mL | MPC [3]: 3.1 µg/mL | MPC [4]: 1.6 µg/mL

C[C@]1(CCl)[C@H](C(=O)O)N2C(=O)CC2S1(=O)=O (stereo partly drawn)
MPC [2]: 12.5 µg/mL | MPC [3]: 3.1 µg/mL | MPC [4]: 3.1 µg/mL

C[C@]1(CO)[C@H](C(=O)O)N2C(=O)CC2S1(=O)=O (stereo partly drawn)
MPC [2]: 100 µg/mL | MPC [3]: > 100 µg/mL | MPC [4]: 6.2 µg/mL

CC1(C)S[C@@H]2[C@H](NC(=O)[C@H](N)c3ccc(O)cc3)C(=O)N2[C@H]1C(=O)O [AMOXICILLIN]
MIC (Staphylococcus aureus [5]): 32 µg/mL (≈ 87.6 µM) | MIC (Escherichia coli [6]): > 125 µg/mL | MIC (Escherichia coli [7]): > 125 µg/mL | MIC (Staphylococcus aureus [8]): 32 µg/mL (≈ 87.6 µM)

O=C(O)[C@H]1/C(=C/CO)O[C@@H]2CC(=O)N21 [CLAVULANIC ACID]
MIC (Escherichia coli [9]): 16 µg/mL | MIC (Staphylococcus aureus [10]): 2 µg/mL | MIC (Staphylococcus aureus [5]): 32 µg/mL (≈ 161 µM) | MIC (Staphylococcus aureus [11]): 4 µg/mL | MPC [2]: 63 µg/mL | MIC (Escherichia coli [6]): 63 µg/mL (≈ 316 µM) | MIC (Escherichia coli [12]): 4 µg/mL | MIC (Escherichia coli [7]): 63 µg/mL (≈ 316 µM) | MIC (Staphylococcus aureus [8]): 63 µg/mL (≈ 316 µM)
